Bioassay records: PubChem BioAssay, several laboratories
An excerpt weighted towards active compounds, which were near 4.9% of everything screened.
STAT3 act – increases IL-6 driven STAT3 reporter signal. activation (% of control), % at 5.6 µM. U3A cells, IL-6 STAT3-luciferase reporter, luminescence; 100% = signal with IL-6 EC80 alone. AID 871. hit rate 0.91% among 190,000;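 active means activation above the screen-wide mean of compound activation plus 3 SD, cut at about 130% in these data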;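 further: 0% = background luminescence of wells with medium and substrate only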
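Detection: reporter luminescence signal / Assay system: STAT1-lacking human U3A cells, STAT3 luciferase reporter / Incubation: compound pre-incubation 1 h before IL-6, then 6 h stimulation at 37 °C / Control set: IL-6-only high control / Read-out: % activation relative to IL-6 control / Probe or stimulus: Interleukin-6, 33 ng/mL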
APP 5'UTR act – activates APP 5'UTR luciferase reporter; SH-SY5Y APP 5'UTR luciferase reporter, luminescence; zero percent = DMSO vehicle wells; activation, % at 2 µM; AID 1276; hit rate 1% among 190,000;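 active means activation above a set limit, based on mean plus 3 SD of controls, cut at about 140% in these data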
STAT3 inh-1 – reduces IL-6 driven STAT3 reporter signal. U3A cells, IL-6 STAT3-luciferase reporter, luminescence; host cell line lacks STAT1. inhibition, % at 5.5 µM. hit rate 0.89% among 190,000;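 active means inhibition above the mean inhibition across all screened compounds plus 3 SD, cut at about 44% in these data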;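 further: 0% = DMSO only wells and 100% = 100 µM nifuroxazide control wells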
STAT1 blocker – reduces IFN-gamma driven STAT1 reporter signal | NIH 3T3 STAT1-luciferase reporter, luminescence | hit rate 0.35% among 200,000 | inhibition, % at 5.5 µM;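 active means inhibition above a set limit, the mean inhibition across all tested compounds plus 3 SD, cut at about 34% in these data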;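 further: 0% = IFN-gamma with DMSO and 100% = IFN-gamma with 300 µM nifuroxazide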
NF-kB expr up – compounds increasing NF-kB expression in human neuronal cells; fold change at 12.5 µM; hit rate 1.6% among 190,000; NF-kB reporter expression; active compounds read high; in the data active means fold change above about 3.3
STAT1 act – activators of IFN-gamma induced STAT1 signaling. NIH 3T3 STAT1-luciferase reporter, luminescence; 100% = IFN-gamma alone, no compound. hit rate 2.6% among 200,000. activation (% of control), % at 5.5 µM;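 active means activation above the screen-wide mean activation plus 3 SD, cut at about 130% in these data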;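 further: raw ratio to IFN-gamma control signal so 100% means no change and 0% no light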
STAT3 inh-2 – STAT3 inhibition, confirmation assay. inhibition, % at 5.7 µM. U3A cells, IL-6 STAT3 luciferase reporter, luminescence; cell line lacks STAT1. shares compounds with STAT3 inh-1. hit rate 45% among 1,200;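 active means inhibition above the hit cutoff computed for the primary STAT3 screen, cut at about 44% in these data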;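 further: 0% = IL-6 plus DMSO and 100% = IL-6 plus nifuroxazide control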
NFkB inh STAT3ct – NF-kappaB inhibition in STAT3 inhibitor counter-screen; AID 1308; shares compounds with STAT3 inh-1; HEK293T NF-kB luciferase reporter, TNF-alpha induced; inhibition, % at 5.7 µM; hit rate 36% among 1,200;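 active means inhibition above the mean of solvent-only control wells plus 3 SD, cutoff set per campaign, cut at about 13% in these data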;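 further: 0% = TNF-alpha with DMSO and 100% = TNF-alpha with MG high control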
STAT1 inh 2 – counter-screen for STAT3 inhibitors: STAT1 inhibition; inhibition, % at 5.7 µM; hit rate 27% among 1,200; shares compounds with STAT3 inh-1; NIH 3T3 STAT1-luciferase reporter, IFN-gamma induced, luminescence;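 active means inhibition above the mean plus 3 SD of solvent-only control wells, limit set per screening run, cut at about 16% in these data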;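 further: 0% = DMSO with IFN-gamma and 100% = nifuroxazide control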
STAT1 act conf – STAT1 activation, confirmation assay | shares compounds with STAT1 act | NIH 3T3 STAT1-luciferase reporter, IFN-gamma potentiation, luminescence; 100% = IFN-gamma EC80 alone, no compound | activation (% of control), % at 5.7 µM | hit rate 97% among 1,200 | AID 1262;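 active means activation above a set limit carried over from the earlier primary STAT1 screen, cut at about 140% in these data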;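 further: simple ratio to median IFN-gamma plus DMSO wells so 0% means no light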
NFkB act – activates NF-kappaB, counter-screen to STAT1 activators. shares compounds with STAT1 act. HEK293T NF-kB luciferase reporter, TNF-alpha stimulated, luminescence; 100% = TNF-alpha with vehicle only. activation (% of control), % at 5.7 µM. hit rate 43% among 1,200;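 active means activation above the mean of solvent-only control wells plus 3 SD, set per campaign, cut at about 130% in these data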;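 further: TNF-alpha given at a submaximal dose yielding about 80% of full reporter signal; values are well signal over median control so 100% means no change and 0% no light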
STAT3 act 2 – human STAT3 activation in STAT1 activator counter-screen; shares compounds with STAT1 act; activation (% of control), % at 5.7 µM; U3A cells STAT3-luciferase reporter, IL-6, luminescence; cells lack STAT1; 100 = IL-6 alone, no compound effect; hit rate 46% among 1,200;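 active means activation above the solvent-only control well mean plus 3 SD, set per plate batch, cut at about 110% in these data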;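 further: 0% = no luminescence and 100% = median IL-6 plus DMSO wells; higher means more STAT3 reporter activation so hits are non-selective activators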
* marks the source's active call; other numbers are inactive results.

Cc1cc(/C=N/n2cnnc2)c(C)n1-c1ccc(OCc2ccccc2F)cc1 was read as STAT3 act 86.4, APP 5'UTR act 11.8, STAT3 inh-1 20.1, STAT1 blocker 13.2, NF-kB expr up 0.46 and STAT1 act 88.0.
CCN(CC)S(=O)(=O)c1ccc(C(=O)OCC(=O)Nc2ccc(-c3nc4ccc(C)cc4s3)cc2)cc1 was read as STAT3 act 60.3, APP 5'UTR act 151.4*, STAT3 inh-1 46.9*, STAT1 blocker -59.9, NF-kB expr up 1.55, STAT1 act 153.4*, STAT3 inh-2 29.6, NFkB inh STAT3ct -22.5, STAT1 inh 2 -73.8, STAT1 act conf 175.3*, NFkB act 114.4 and STAT3 act 2 74.5.
`CC(C)CC(=O)NC(=S)N1CCN(c2ccc([N+](=O)[O-])cc2Cl)CC1` gave STAT3 act 107.5, APP 5'UTR act -2.3, STAT3 inh-1 -6.1, STAT1 blocker -5.2, NF-kB expr up 0.89 and STAT1 act 104.6.
COc1cc(C2Nc3ccccc3C(=O)N2c2ccccc2OC)ccc1O (stereo not drawn) was read as STAT3 act 98.9, APP 5'UTR act 20.4, STAT3 inh-1 4.1, STAT1 blocker -5.2, NF-kB expr up 0.97 and STAT1 act 104.7.
For O=[N+]([O-])c1ccc(/C=N/N=C/c2ccc([N+](=O)[O-])o2)o1 the results were STAT3 act 54.5, APP 5'UTR act -94.0, STAT3 inh-1 58.3*, STAT1 blocker -88.9, NF-kB expr up 0.15, STAT1 act 182.4*, STAT3 inh-2 12.7, NFkB inh STAT3ct -46.9, STAT1 inh 2 -45.7, STAT1 act conf 134.5*, NFkB act 137.6* and STAT3 act 2 84.6.
`COc1ccc(/C=N/Nc2cc(OC)ncn2)cc1` gave STAT3 act 58.6, APP 5'UTR act 202.7*, STAT3 inh-1 51.4*, STAT1 blocker -58.6, NF-kB expr up 6.78*, STAT1 act 152.4*, STAT3 inh-2 3.0, NFkB inh STAT3ct -24.8, STAT1 inh 2 -138.5, STAT1 act conf 227.5*, NFkB act 97.6 and STAT3 act 2 84.0.
Screening CCOC(=O)C(C)Sc1ncc(-c2ccc(Cl)cc2)cn1 (stereo not drawn) returned STAT3 act 86.8, APP 5'UTR act 18.4, STAT3 inh-1 21.1, STAT1 blocker 4.6, NF-kB expr up 1.15 and STAT1 act 95.8.
For COc1ccc(C(=O)N=c2nc3ccccn3s2)cc1 the results were STAT3 act 55.2, APP 5'UTR act 117.2, STAT3 inh-1 57.2*, STAT1 blocker -91.4, NF-kB expr up 1.37, STAT1 act 181.9*, STAT3 inh-2 15.6, NFkB inh STAT3ct -40.1, STAT1 inh 2 -189.0, STAT1 act conf 313.2*, NFkB act 120.2 and STAT3 act 2 94.2.
For Nc1ccc2c(c1)Nc1ccccc1CC2 the results were STAT3 act 121.1, APP 5'UTR act 15.4, STAT3 inh-1 -19.5, STAT1 blocker 5.1, NF-kB expr up 1.5 and STAT1 act 93.8.
